hIAP block = blocks human intestinal alkaline phosphatase. P09923. inhibition, % at 10 µM. purified IAP, CDP-Star luminescence, 30 min. 0.12% of 330,000 active. AID 2544;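 active = inhibition reaching a set limit with compound at 10 µM in the primary screen, cut at about 35% in these data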;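 note: plate controls were DMSO wells with enzyme for no effect and no-enzyme buffer wells for full effect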
Target sequence (P09923 whole entry, looked up): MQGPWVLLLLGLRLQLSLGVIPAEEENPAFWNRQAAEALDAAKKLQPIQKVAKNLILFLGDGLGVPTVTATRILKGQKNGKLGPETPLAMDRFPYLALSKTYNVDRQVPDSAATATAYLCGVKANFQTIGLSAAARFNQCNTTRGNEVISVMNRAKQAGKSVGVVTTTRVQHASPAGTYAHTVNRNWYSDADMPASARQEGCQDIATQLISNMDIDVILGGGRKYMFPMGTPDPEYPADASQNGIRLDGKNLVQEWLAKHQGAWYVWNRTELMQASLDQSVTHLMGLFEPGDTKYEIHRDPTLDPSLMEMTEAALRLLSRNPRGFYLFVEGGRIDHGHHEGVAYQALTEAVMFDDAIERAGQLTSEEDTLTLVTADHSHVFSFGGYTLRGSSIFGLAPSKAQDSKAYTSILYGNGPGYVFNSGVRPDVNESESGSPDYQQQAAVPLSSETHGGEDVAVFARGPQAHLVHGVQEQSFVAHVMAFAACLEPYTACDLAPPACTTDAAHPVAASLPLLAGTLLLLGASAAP
bIAP activator = intestinal alkaline phosphatase (bovine) activation. activation factor at 20 µM. 0.17% of 200,000 active. AID 1016. purified bovine IAP, CDP-star luminescence, 30 min; stronger effect = higher value; fold of DMSO-control signal, blank-subtracted;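 active = activation factor of 2 or more at 20 µM, a signal rise over negative controls twice the positive control's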
mIAP activ = increases mouse intestinal alkaline phosphatase activity; muIAP, CDP-Star luminescence, 30 min; stronger effect = higher value; 1 = vehicle-only enzyme signal, 0 = enzyme-free wells; activation factor at 10 µM; 0.24% of 330,000 active;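 active = activation factor of at least 2 at 20 µM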
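System: mouse IAP enzyme. Reagent: CDP-Star chemiluminescent phosphatase substrate. Benchmarks: DMSO wells, no-enzyme wells. Times: 30 min enzyme-substrate-compound incubation at room temperature. Detection: luminescence from enzymatic CDP-Star hydrolysis. Doses: test compounds delivered from DMSO solution.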
mIAP block = mouse IAP inhibition; purified mouse IAP, CDP-Star luminescence, 30 min; inhibition, % at 10 µM; 0.2% of 330,000 active;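 active = inhibition of at least 40% at 10 µM in the primary screen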;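 note: plate controls were DMSO with enzyme for no effect and no enzyme wells for full effect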
bIAP inh = intestinal alkaline phosphatase (bovine) inhibition; purified bovine IAP, CDP-star luminescence, 30 min; inhibition, % at 20 µM; 190,000 tested, under 10 active; AID 1019;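 active = over 50% inhibition of intestinal alkaline phosphatase at 20 µM in the single-dose screen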
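test system = bovine IAP enzyme | medium = DEA buffer 100 mM, pH 9.8, with MgCl2 1.0 mM, ZnCl2 0.02 mM | detection = luminescence | dosing = single compound dose of 20 µM, 2% DMSO final | incubation = 30 min reaction at room temperature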
hIAP act = human IAP activation | purified human IAP, CDP-Star luminescence, 30 min; stronger effect = higher value; 1 = vehicle-only enzyme, 0 = enzyme-free background | 0.16% of 330,000 active | activation factor at 10 µM;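 active = activation factor of the enzyme at least 2-fold when tested at 20 µM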
mIAP inh conf = mouse IAP inhibition confirmation; AID 434971; 4.7% of 11,000 active; inhibition, % at 10 µM; purified mouse IAP, CDP-Star luminescence, 30 min; shares compounds with mIAP block;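 active = inhibition of at least 40% at 10 µM in either of the two replicates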;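 note: plate controls were DMSO wells with enzyme for no effect and buffer wells lacking enzyme for full effect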
* hit, by the source's call. Shown are actives, neighbours in structure and some others; about 0.72% of the full set was active somewhere.

For S=C(NCCC(c1ccccc1)c1ccccc1)Nc1cccc(Cl)c1 the results were hIAP block -70, bIAP activator 1.7, mIAP activ 4.1*, mIAP block -305, bIAP inh -70, hIAP act 1.7 and mIAP inh conf -274.
For COc1ccc2cc(C(=O)C3CCCN(C(=O)c4cc5nc(C)cc(C)n5n4)C3)ccc2c1 (stereo not drawn) the results were hIAP block 10, bIAP activator 1, mIAP activ 0.95, mIAP block 5, bIAP inh 2 and hIAP act 0.9.
`CCc1ccc(NC(=O)C(=S)NC2CCCCC2)cc1` gave hIAP block -24, bIAP activator 1, mIAP activ 0.85, mIAP block 15, bIAP inh 2 and hIAP act 1.2.
Screening Cc1cc(F)ccc1S(=O)(=O)Nc1ccc(O)c(Sc2ncn[nH]2)c1 returned hIAP block -6, mIAP activ 0.3, mIAP block 70*, hIAP act 1.1 and mIAP inh conf 66*.
COC(=O)c1cccc(NC(=S)NCCC2=CCCCC2)c1 was read as hIAP block 8, bIAP activator 1, mIAP activ 1.8, mIAP block -82, bIAP inh 3 and hIAP act 0.92.
Screening O=C(Nc1ccccc1)Nc1ccc2c(c1)CCC2 returned hIAP block 8, mIAP activ 2.2*, mIAP block -118, hIAP act 0.92 and mIAP inh conf -95.
`CCOC(=O)CSc1n[nH]c(-c2ccco2)n1` gave hIAP block -3, bIAP activator 1, mIAP activ 0.93, mIAP block 7, bIAP inh 5 and hIAP act 1.
For Nc1ncnc2oc(-c3ccco3)c(-c3ccco3)c12 the results were hIAP block 14, bIAP activator 0.9, mIAP activ 0.29, mIAP block 71*, bIAP inh 8, hIAP act 0.86 and mIAP inh conf 75*.
For CCc1cc(Cn2nc(-c3ccccc3)cc2C(=O)NCc2ccccc2OC)on1 the results were hIAP block 2, mIAP activ 2.6*, mIAP block -159, hIAP act 0.97 and mIAP inh conf -99.
N#CC(C#N)=C(N)/C(C#N)=C/c1cc(O)c(O)c(O)c1 was read as hIAP block 3, mIAP activ 0.29, mIAP block 70*, hIAP act 0.97 and mIAP inh conf 66*.
COc1cc(S(=O)(=O)N2CCN(Cc3ccc4c(c3)OCO4)CC2)ccc1NC(C)=O was read as hIAP block -15, mIAP activ 1.1, mIAP block -8 and hIAP act 1.2.
`O=C(Nc1cccc(Cl)c1)Nc1nc(-c2ccc(Cl)cc2)cs1` gave hIAP block 12, bIAP activator 0.6, mIAP activ 2.9*, mIAP block -188, bIAP inh 38, hIAP act 0.88 and mIAP inh conf -110.
`CN(C)c1ccc(CN(Cc2ccco2)C(=O)c2ccco2)cc1` gave hIAP block 7, mIAP activ 1.1, mIAP block -11 and hIAP act 0.93.
Screening O=C1CCCC/C=C\C[C@H](CC(=O)N(CCO)Cc2ccccc2)C(=O)N2CCC[C@@H]2CO1 returned hIAP block -7, mIAP activ 0.92, mIAP block 8 and hIAP act 1.1.
Screening O=S(=O)(Nc1cccc2c1CCCC2)c1ccc(Cl)cc1 returned hIAP block 10, bIAP activator 0.9, mIAP activ 0.87, mIAP block 13, bIAP inh 9 and hIAP act 0.9.
CCN(C1=NS(=O)(=O)c2ccccc21)N(CC)S(=O)(=O)c1ccc(C)cc1 was read as hIAP block -4, bIAP activator 0.9, mIAP activ 0.79, mIAP block 21, bIAP inh 9 and hIAP act 1.
Screening O=C(Nc1ccc(Cl)c(Cl)c1)Nc1cc(C(=O)N2CCOCC2)ccc1N1CCCCC1 returned hIAP block -82, mIAP activ 10*, mIAP block inactive, hIAP act 1.8 and mIAP inh conf -167.

Screening results deposited in PubChem by Sanford-Burnham Center for Chemical Genomics.
